Measurements reported in paper PMC9896656 (Investigational new drugs, 2022).
Like-named read-outs stand apart in the source and are kept apart here. Residues, ends and D or L forms follow the SMILES beside them. *: point of attachment. Cbz = O=C(OCc1ccccc1)*

Key:
[1] = tested on: CEM and COLO 205 cells; conditions: 1 mM positive control, 24 h; cell line not stated
[2] = tested on: poly-ubiquitinated proteins in CEM cells; assay: Western blot of poly-ubiquitinated proteins; type: cell-based, human; conditions: 8 h, in comparison to COLO 205
In short: (§1)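 3,000,000 cells per T-25 flask in 10 ml RPMI were treated 8 h at twice the CC50, with MG-132 and 0.3% PEG-400 vehicle controls. Cells were PBS-washed and lysed by boiling 15 min in 2x Laemmli buffer. 100 μg protein was run on 7% SDS-PAGE and transferred to PVDF. Blots were blocked overnight in 5% milk, then probed with mouse anti-ubiquitin (1 h) and HRP anti-mouse (1:10,000, 1 h). ECL imaging and densitometry followed.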

[3] = tested on: poly-ubiquitinated proteins in COLO 205 cells; assay: Western blot of poly-ubiquitinated proteins; type: cell-based, human; conditions: COLO 205, 8 h, 2X CC50
In short: as §1

[4] = tested on: COLO 205 cells; assay: Annexin V-FITC/PI apoptosis/necrosis assay; type: cell-based, human; conditions: COLO 205, 24 h, 2x CC50, compared to DMSO solvent control
[5] = tested on: CEM cells; assay: Mitochondrial membrane potential; type: cell-based, human; conditions: 6 h, CC50 and twice the CC50, vs untreated and DMSO
[6] = Differential nuclear staining; type: cell-based; conditions: human, Hs-27 cells (non-cancerous reference) versus PANC-1 cells
In short: (§2)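 Cells were seeded at 10,000/well in 96-well plates; adherent lines attached overnight. A 0.1–5 μM gradient was applied for 48 h, with 1% DMSO, 1 mM H2O2 and untreated wells. PI and Hoechst 33342 (5 μg/ml each) were added 2 h before reading at 37°C. Wells were imaged to separate dead from total nuclei. CC50 was obtained by linear interpolation of the dose-response. Selectivity index uses Hs-27 as the non-cancer reference.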

[7] = tested on: PANC-1; assay: Differential nuclear staining; type: cell-based; conditions: Homo sapiens, PANC-1, 48 h
In short: as §2

[8] = Differential nuclear staining; type: cell-based; conditions: human, Hs-27 cells (non-cancerous reference) versus HL-60 cells
In short: as §2

[9] = tested on: HL-60; assay: Differential nuclear staining; type: cell-based; conditions: Homo sapiens, HL-60, 48 h
In short: as §2

[10] = tested on: COLO 205 cells; assay: Cell cycle profile analysis; type: cell-based, human; conditions: COLO 205, CC20, 72 h
[11] = tested on: U266; assay: Differential nuclear staining; type: cell-based; conditions: Homo sapiens, U-266, 48 h
In short: as §2

[12] = Differential nuclear staining; type: cell-based; conditions: human, Hs-27 cells (non-cancerous reference) versus U266 cells
In short: as §2

[13] = Differential nuclear staining; type: cell-based, human; conditions: human, Hs-27 cells (non-cancerous reference) versus COLO 205 cells
[14] = tested on: COLO 205; assay: Differential nuclear staining; type: cell-based, human; conditions: for CC20: COLO 205, concentration used for cell cycle analysis; for CC50: Homo sapiens
[15] = Differential nuclear staining; type: cell-based; conditions: human, Hs-27 cells (non-cancerous reference) versus MM1 R cells
In short: as §2

[16] = tested on: MM1 R; assay: Differential nuclear staining; type: cell-based; conditions: Homo sapiens, MM.1R, 48 h
In short: as §2

[17] = tested on: CEM cells; assay: Annexin V-FITC/PI apoptosis/necrosis assay; type: cell-based, human; conditions: 24 h, 2x CC50, compared to DMSO solvent control
[18] = Differential nuclear staining; type: cell-based; conditions: human
In short: as §2

[19] = tested on: MDA-MB-231; assay: Differential nuclear staining; type: cell-based; conditions: Homo sapiens, MDA-MB-231, 48 h
In short: as §2

[20] = tested on: CEM cells; assay: Reactive oxygen species accumulation; type: cell-based, human; conditions: 6 h, compared with DMSO-treated cells
[21] = Differential nuclear staining; type: cell-based; conditions: human; for selectivity ratio at 48 h: Hs-27 cells (non-cancerous reference) versus MCF-10 A cells; for CC50 at 48 h: MCF-10 A cells (breast epithelial)
In short: as §2

[22] = tested on: caspase-3/7 in CEM cells; assay: Caspase-3/7 activation; type: cell-based, human; conditions: 7.5 h, CC50 and twice the CC50, vs vehicle control (1% DMSO)
[23] = Differential nuclear staining; type: cell-based; conditions: human, Hs-27 cells (non-cancerous reference) versus RAMOS cells
In short: as §2

[24] = tested on: RAMOS; assay: Differential nuclear staining; type: cell-based; conditions: Homo sapiens, Ramos, 48 h
In short: as §2

[25] = tested on: CEM; assay: Differential nuclear staining; type: cell-based, human; conditions: CEM; concentration used for cell cycle analysis
[26] = Differential nuclear staining; type: cell-based, human; conditions: human, Hs-27 cells (non-cancerous reference) versus CEM cells
[27] = Differential nuclear staining; type: cell-based; conditions: human, CCD-112-CoN cells (non-cancerous colon fibroblasts)
In short: as §2

[28] = Differential nuclear staining; type: cell-based; conditions: human, Hs-27 cells (non-cancerous reference) versus RPMI-8226 cells
In short: as §2

[29] = tested on: RPMI-8226; assay: Differential nuclear staining; type: cell-based; conditions: Homo sapiens, RPMI-8226, 48 h
In short: as §2

[30] = tested on: COLO 205 cells; assay: Reactive oxygen species accumulation; type: cell-based, human; conditions: COLO 205, 6 h, compared with DMSO-treated cells
[31] = Differential nuclear staining; type: cell-based; conditions: human, HS-27 cells (normal foreskin, non-cancer)
In short: as §2

[32] = tested on: PC-3; assay: Differential nuclear staining; type: cell-based; conditions: Homo sapiens, PC-3, 48 h
In short: as §2

[33] = Differential nuclear staining; type: cell-based; conditions: human, Hs-27 cells (non-cancerous reference) versus PC-3 cells
In short: as §2

[34] = tested on: COLO 205 cells; assay: Mitochondrial membrane potential; type: cell-based, human; conditions: COLO 205, 6 h, CC50 and twice the CC50, vs untreated and DMSO
[35] = Differential nuclear staining; type: cell-based; conditions: human, Hs-27 cells (non-cancerous reference) versus HT-29 cells
In short: as §2

[36] = tested on: HT-29; assay: Differential nuclear staining; type: cell-based; conditions: Homo sapiens, HT-29, 48 h
In short: as §2

[37] = Differential nuclear staining; type: cell-based; conditions: human, Hs-27 cells (non-cancerous reference) versus MM1 S cells
In short: as §2

[38] = tested on: MM1 S; assay: Differential nuclear staining; type: cell-based; conditions: Homo sapiens, MM1.S, 48 h
In short: as §2

[39] = tested on: CEM cells; assay: Cell cycle profile analysis; type: cell-based, human; conditions: CC20, 72 h
[40] = tested on: caspase-3/7 in COLO 205 cells; assay: Caspase-3/7 activation; type: cell-based, human; conditions: COLO 205, 7.5 h, CC50 and twice the CC50, vs vehicle control (1% DMSO)
[41] = COLO 205, 24 h, read-out: 24 h CC50

## OO [H20_2, hydrogen peroxide]
[1]
  percentage of PS externalization: 39%

## CC(C)C[C@@H](C=O)NC(=O)[C@H](CC(C)C)NC(=O)[C@H](CC(C)C)NC(=O)OCc1ccccc1 [MG132, reference compound] (Cbz-Leu-Leu-Leu-aldehyde)
[2]
  proteasome inhibition (poly-ubiquitinated proteins, in words): slight proteasome inhibition
[3]
  accumulation of high molecular weight poly-ubiquitinated proteins (densitometry): 1 fold increase

## O=C1C(=Cc2ccc(F)c(F)c2)CN(C(=O)C(Cl)Cl)CC1=Cc1ccc(F)c(F)c1 [compound 2608, 1-dichloroacetyl – 3,5-bis(3,4-difluorobenzylidene)-4-piperidone]
[4]
  PS externalization (Annexin V-FITC positive cells): significant PS externalization
[5]
  mitochondrial depolarization: significant mitochondrial depolarization
[6]
  selectivity ratio at 48 h: 0.4
[7]
  CC50: 1130 nM
[8]
  selectivity ratio at 48 h: 7.11
[9]
  CC50: 64 nM
[10]
  DNA fragmentation (sub G0/G1): but not in COLO 205
  cell cycle profile: did not alter the cell cycle profile
[11]
  CC50: 14.4 nM
[12]
  selectivity ratio at 48 h: 31.6
[13]
  selectivity ratio at 48 h: 1.07
[14]
  CC20: 761.6 nM
[14]; [41]
  CC50: 1900 nM
[14]; COLO 205, 48 h
  CC50: 424 nM
[15]
  selectivity ratio at 48 h: 28.4
[16]
  CC50: 16 nM
[17]
  PS externalization (Annexin V-FITC positive cells): significant PS externalization
[18]
  selectivity ratio at 48 h: 9.68
[19]
  CC50: 47 nM
[20]
  ROS accumulation: Significant ROS
[21]
  selectivity ratio at 48 h: 2.6
  CC50 at 48 h: 175 nM
[22]
  caspase-3/7 activation: significant caspase-3/7 activation
[23]
  selectivity ratio at 48 h: 4.79
[24]
  CC50: 95 nM
[25]
  CC20: 39.7 nM
[26]
  selectivity ratio at 48 h: 22.8
[27]
  CC50 at 48 h: 120 nM
[3]
  accumulation of high molecular weight poly-ubiquitinated proteins (densitometry): 0.40 fold increase
[28]
  selectivity ratio at 48 h: 11.5
[29]
  CC50: 39.7 nM
[30]
  ROS accumulation: Significant ROS
[31]
  CC50 at 48 h: 455 nM
[32]
  CC50: 301 nM
[33]
  selectivity ratio at 48 h: 1.51
[34]
  mitochondrial depolarization: significant mitochondrial depolarization
[35]
  selectivity ratio at 48 h: 2.8
[36]
  CC50: 162 nM
[37]
  selectivity ratio at 48 h: 25.1
[38]
  CC50: 18.1 nM
[39]
  DNA fragmentation (sub G0/G1): induced DNA fragmentation
[40]
  caspase-3/7 activation: significant caspase-3/7 activation

## O=C1C(=Cc2ccc(Cl)c(Cl)c2)CN(C(=O)C(Cl)Cl)CC1=Cc1ccc(Cl)c(Cl)c1 [compound 2610, 1-dichloroacetyl-3,5-bis(3,4-dichlorobenzylidene)-4-piperidone]
[4]
  PS externalization (Annexin V-FITC positive cells): significant PS externalization
[5]
  mitochondrial depolarization: significant mitochondrial depolarization
[6]
  selectivity ratio at 48 h: 0.48
[7]
  CC50: 414 nM
[8]
  selectivity ratio at 48 h: 8.33
[9]
  CC50: 24 nM
[10]
  DNA fragmentation (sub G0/G1): caused DNA fragmentation on both cell lines
  cell cycle profile: did not alter the cell cycle profile
[11]
  CC50: 762 nM
[12]
  selectivity ratio at 48 h: 0.26
[13]
  selectivity ratio at 48 h: 0.12
[14]
  CC20: 1516.4 nM
[14]; [41]
  CC50: 3790 nM
[14]; COLO 205, 48 h
  CC50: 1660 nM
[15]
  selectivity ratio at 48 h: 22.2
[16]
  CC50: 9 nM
[17]
  PS externalization (Annexin V-FITC positive cells): significant PS externalization
[18]
  selectivity ratio at 48 h: 1.65
[19]
  CC50: 121 nM
[20]
  ROS accumulation: Significant ROS
[21]
  selectivity ratio at 48 h: 1.66
  CC50 at 48 h: 120 nM
[22]
  caspase-3/7 activation: significant caspase-3/7 activation
[23]
  selectivity ratio at 48 h: 5.55
[24]
  CC50: 36 nM
[25]
  CC20: 37.2 nM
[26]
  selectivity ratio at 48 h: 6.66
[27]
  CC50 at 48 h: 176 nM
[3]
  accumulation of high molecular weight poly-ubiquitinated proteins (densitometry): 1.41 fold increase
[28]
  selectivity ratio at 48 h: 0.599
[29]
  CC50: 334 nM
[30]
  ROS accumulation: Significant ROS
[31]
  CC50 at 48 h: 200 nM
[32]
  CC50: 446 nM
[33]
  selectivity ratio at 48 h: 0.44
[34]
  mitochondrial depolarization: significant mitochondrial depolarization
[35]
  selectivity ratio at 48 h: 5.55
[36]
  CC50: 36 nM
[37]
  selectivity ratio at 48 h: 7.66
[38]
  CC50: 26.1 nM
[39]
  DNA fragmentation (sub G0/G1): caused DNA fragmentation on both cell lines
[40]
  caspase-3/7 activation: significant caspase-3/7 activation
